From ChEMBL document CHEMBL4257473, “Design, synthesis and antibacterial evaluation of a polycationic calix[4]arene derivative alone and in combination with antibiotics” (Medchemcomm, 2018)
≈ marks a conversion by molar mass, not a printed value.

Experiments:
Type in all cases: functional
Staphylococcus aureus [1] = assay: Antibacterial activity against Staphylococcus aureus ATCC 6538 after 24 hrs by microbroth dilution method; details: ATCC 6538, 24 h
Procedure, shortened: (§1)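 Broth microdilution per NCCLS guidelines in Mueller Hinton broth, from overnight cultures. Final inoculum 5×10^5 CFU mL⁻¹. Calixarene tested at 1–1024 μg mL⁻¹, ofloxacin 0.06–2048, chloramphenicol 1–2048, tetracycline 0.03–128 μg mL⁻¹. Plates incubated 37 °C for 24 h. MIC is the lowest concentration with no visible growth. Triplicate, with growth control, and modal value reported.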

Staphylococcus aureus [2] = assay: Antibacterial activity against methicillin-resistant Staphylococcus aureus 15 after 24 hrs by microbroth dilution method; details: Staphylococcus aureus, 15, 24 h; procedure, shortened: as §1
[3] = tested on: Staphylococcus epidermidis; assay: Antibacterial activity against Staphylococcus epidermidis ATCC 35984 after 24 hrs by microbroth dilution method; details: ATCC 35984, 24 h
Procedure, shortened: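 Broth microdilution per NCCLS guidelines in Mueller Hinton broth, overnight culture inoculated at final 5×10^5 CFU mL⁻¹. Calixarene tested at 1-1024 µg mL⁻¹. Incubation 37 °C for 24 h. MIC taken as the lowest concentration with no visible growth. Growth control included, triplicate runs, modal value reported.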

[4] = tested on: Staphylococcus epidermidis; assay: Antibacterial activity against methicillin-resistant Staphylococcus epidermidis 57 after 24 hrs by microbroth dilution method; details: Staphylococcus epidermidis, 57, 24 h; procedure, shortened: as §1
Pseudomonas aeruginosa [5] = assay: Antibacterial activity against Pseudomonas aeruginosa ATCC 9027 after 24 hrs by microbroth dilution method; details: ATCC 9027, 24 h; procedure, shortened: as §1
Pseudomonas aeruginosa [6] = assay: Antibacterial activity against Pseudomonas aeruginosa isolate 1 after 24 hrs by microbroth dilution method; details: isolate 1, 24 h; procedure, shortened: as §1
Staphylococcus aureus [7] = assay: Bactericidal activity against Staphylococcus aureus ATCC 6538 incubated for 24 hrs followed by replating on Mueller hinton agar plates and measured after 24 hrs; details: ATCC 6538, 24 h
Procedure, shortened: (§2)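 MBC follows the broth microdilution MIC step (MHB, 5×10^5 CFU mL⁻¹, 37 °C, 24 h). 15 µL from every clear MIC well is seeded onto Mueller Hinton agar and incubated 37 °C for 24 h. MBC is the lowest concentration giving no growth. At least three replicates, and modal value reported.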

Staphylococcus aureus [8] = assay: Bactericidal activity against methicillin-resistant Staphylococcus aureus 15 incubated for 24 hrs followed by replating on Mueller hinton agar plates and measured after 24 hrs; details: Staphylococcus aureus, 15, 24 h; procedure, shortened: as §2
[9] = tested on: Staphylococcus epidermidis; assay: Bactericidal activity against Staphylococcus epidermidis ATCC 35984 incubated for 24 hrs followed by replating on Mueller hinton agar plates and measured after 24 hrs; details: ATCC 35984, 24 h; procedure, shortened: as §2
[10] = tested on: Staphylococcus epidermidis; assay: Bactericidal activity against methicillin-resistant Staphylococcus epidermidis 57 incubated for 24 hrs followed by replating on Mueller hinton agar plates and measured after 24 hrs; details: Staphylococcus epidermidis, 57, 24 h; procedure, shortened: as §2
Pseudomonas aeruginosa [11] = assay: Bactericidal activity against Pseudomonas aeruginosa ATCC 9027 incubated for 24 hrs followed by replating on Mueller hinton agar plates and measured after 24 hrs; details: ATCC 9027, 24 h
Procedure, shortened: (§3)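 MBC follows a broth microdilution MIC run (Mueller Hinton broth, 5×10^5 CFU mL⁻¹, 37 °C, 24 h). 15 µL from every clear well is seeded onto Mueller Hinton agar and incubated at 37 °C for 24 h. MBC is the lowest concentration giving no growth. At least three replicates, modal result used.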

Pseudomonas aeruginosa [12] = assay: Bactericidal activity against Pseudomonas aeruginosa isolate 1 incubated for 24 hrs followed by replating on Mueller hinton agar plates and measured after 24 hrs; details: isolate 1, 24 h; procedure, shortened: as §3
[13] = tested on: Staphylococcus epidermidis; assay: Potency index, ratio of ofloxacin MIC to test compound MIC for Staphylococcus epidermidis 57
[14] = tested on: Staphylococcus epidermidis; assay: Potency index, ratio of ofloxacin MBC to test compound MBC for Staphylococcus epidermidis 57
Pseudomonas aeruginosa [15] = assay: Potency index, ratio of ofloxacin MBC to test compound MBC for Pseudomonas aeruginosa isolate 1
Staphylococcus aureus [16] = assay: Potency index, ratio of chloramphenicol MIC to test compound MIC for methicillin-resistant Staphylococcus aureus 15
Staphylococcus aureus [17] = assay: Potency index, ratio of chloramphenicol MBC to test compound MBC for methicillin-resistant Staphylococcus aureus 15
[18] = tested on: Staphylococcus epidermidis; assay: Potency index, ratio of chloramphenicol MIC to test compound MIC for Staphylococcus epidermidis ATCC 35984
[19] = tested on: Staphylococcus epidermidis; assay: Potency index, ratio of chloramphenicol MBC to test compound MBC for Staphylococcus epidermidis ATCC 35984
[20] = tested on: Staphylococcus epidermidis; assay: Potency index, ratio of chloramphenicol MIC to test compound MIC for Staphylococcus epidermidis 57
[21] = tested on: Staphylococcus epidermidis; assay: Potency index, ratio of chloramphenicol MBC to test compound MBC for Staphylococcus epidermidis 57
Pseudomonas aeruginosa [22] = assay: Potency index, ratio of chloramphenicol MIC to test compound MIC for Pseudomonas aeruginosa isolate 1
Pseudomonas aeruginosa [23] = assay: Potency index, ratio of chloramphenicol MBC to test compound MBC for Pseudomonas aeruginosa isolate 1
Staphylococcus aureus [24] = assay: Antibacterial activity against Staphylococcus aureus ATCC 6538 assessed as FIC index after overnight incubation in presence of ofloxacin by checkerboard assay
Procedure, shortened: (§4)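 Checkerboard combination of the calixarene with each antibiotic, each agent at final 2 to 0.015 times its MIC, giving 64 combinations. Inoculum prepared in Mueller Hinton broth and added at final 5×10^5 CFU mL⁻¹. Plates incubated overnight at 37 °C, then FICI calculated from the combination MICs.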

Staphylococcus aureus [25] = assay: Antibacterial activity against methicillin-resistant Staphylococcus aureus 15 assessed as FIC index after overnight incubation in presence of ofloxacin by checkerboard assay
Procedure, shortened: (§5)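 Checkerboard combinations of calixarene with antibiotic, each at final concentrations from 2 to 0.015 × its MIC, giving 64 combinations per plate. Inoculum prepared in MHB, final 5×10^5 CFU mL⁻¹. Incubated overnight at 37 °C. Fractional inhibitory concentration index calculated from the combination MICs.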

[26] = tested on: Staphylococcus epidermidis; assay: Antibacterial activity against Staphylococcus epidermidis ATCC 35984 assessed as FIC index after overnight incubation in presence of ofloxacin by checkerboard assay; procedure, shortened: as §4
[27] = tested on: Staphylococcus epidermidis; assay: Antibacterial activity against methicillin-resistant Staphylococcus epidermidis 57 assessed as FIC index after overnight incubation in presence of ofloxacin by checkerboard assay; procedure, shortened: as §5
Pseudomonas aeruginosa [28] = assay: Antibacterial activity against Pseudomonas aeruginosa ATCC 9027 assessed as FIC index after overnight incubation in presence of ofloxacin by checkerboard assay; procedure, shortened: as §4
Pseudomonas aeruginosa [29] = assay: Antibacterial activity against Pseudomonas aeruginosa isolate 1 assessed as FIC index after overnight incubation in presence of ofloxacin by checkerboard assay; procedure, shortened: as §4
Staphylococcus aureus [30] = assay: Antibacterial activity against Staphylococcus aureus ATCC 6538 assessed as FIC index after overnight incubation in presence of chloramphenicol by checkerboard assay; procedure, shortened: as §4
[31] = tested on: Staphylococcus epidermidis; assay: Antibacterial activity against Staphylococcus epidermidis ATCC 35984 assessed as FIC index after overnight incubation in presence of chloramphenicol by checkerboard assay; procedure, shortened: as §5
Pseudomonas aeruginosa [32] = assay: Antibacterial activity against Pseudomonas aeruginosa ATCC 9027 assessed as FIC index after overnight incubation in presence of chloramphenicol by checkerboard assay; procedure, shortened: as §4
Pseudomonas aeruginosa [33] = assay: Antibacterial activity against Pseudomonas aeruginosa isolate 1 assessed as FIC index after overnight incubation in presence of chloramphenicol by checkerboard assay; procedure, shortened: as §4
Staphylococcus aureus [34] = assay: Antibacterial activity against Staphylococcus aureus ATCC 6538 assessed as FIC index after overnight incubation in presence of tetracycline by checkerboard assay; procedure, shortened: as §4
Staphylococcus aureus [35] = assay: Antibacterial activity against methicillin-resistant Staphylococcus aureus 15 assessed as FIC index after overnight incubation in presence of tetracycline by checkerboard assay; procedure, shortened: as §5
[36] = tested on: Staphylococcus epidermidis; assay: Antibacterial activity against methicillin-resistant Staphylococcus epidermidis 57 assessed as FIC index after overnight incubation in presence of tetracycline by checkerboard assay; procedure, shortened: as §5
Pseudomonas aeruginosa [37] = assay: Antibacterial activity against Pseudomonas aeruginosa ATCC 9027 assessed as FIC index after overnight incubation in presence of tetracycline by checkerboard assay; procedure, shortened: as §5
Pseudomonas aeruginosa [38] = assay: Antibacterial activity against Pseudomonas aeruginosa isolate 1 assessed as FIC index after overnight incubation in presence of tetracycline by checkerboard assay; procedure, shortened: as §4

## CCCOc1c2cc(C[N+](C)(CCO)CCO)cc1Cc1cc(C[N+](C)(CCO)CCO)cc(c1OCCC)Cc1cc(C[N+](C)(CCO)CCO)cc(c1OCCC)Cc1cc(C[N+](C)(CCO)CCO)cc(c1OCCC)C2.[Cl-].[Cl-].[Cl-].[Cl-]
Staphylococcus aureus [1]
  MIC: 4 µg/mL
Staphylococcus aureus [2]
  MIC: 4 µg/mL
[3]
  MIC: 4 µg/mL
[4]
  MIC: 4 µg/mL
Pseudomonas aeruginosa [5]
  MIC: 128 µg/mL
Pseudomonas aeruginosa [6]
  MIC: 256 µg/mL
Staphylococcus aureus [7]
  MBC: 8 µg/mL
Staphylococcus aureus [8]
  MBC: 8 µg/mL
[9]
  MBC: 8 µg/mL
[10]
  MBC: 8 µg/mL
Pseudomonas aeruginosa [11]
  MBC: 256 µg/mL
Pseudomonas aeruginosa [12]
  MBC: 256 µg/mL
[13]
  Ratio: 131
[14]
  Ratio: 262
Pseudomonas aeruginosa [15]
  Ratio: 2
Staphylococcus aureus [16]
  Ratio: 2
Staphylococcus aureus [17]
  Ratio: 16
[18]
  Ratio: 4
[19]
  Ratio: 16
[20]
  Ratio: 2
[21]
  Ratio: 32
Pseudomonas aeruginosa [22]
  Ratio: 2
Pseudomonas aeruginosa [23]
  Ratio: 4
Staphylococcus aureus [24]
  fractional inhibitory concentration index (FICI): 1.25
Staphylococcus aureus [25]
  fractional inhibitory concentration index (FICI): 1
[26]
  fractional inhibitory concentration index (FICI): 1.25
[27]
  fractional inhibitory concentration index (FICI): 1
Pseudomonas aeruginosa [28]
  fractional inhibitory concentration index (FICI): 1.06
Pseudomonas aeruginosa [29]
  fractional inhibitory concentration index (FICI): 0.62
Staphylococcus aureus [30]
  fractional inhibitory concentration index (FICI): 1.12
[31]
  fractional inhibitory concentration index (FICI): 1.03
Pseudomonas aeruginosa [32]
  fractional inhibitory concentration index (FICI): 0.62
Pseudomonas aeruginosa [33]
  fractional inhibitory concentration index (FICI): 0.53
Staphylococcus aureus [34]
  fractional inhibitory concentration index (FICI): 1.48
Staphylococcus aureus [35]
  fractional inhibitory concentration index (FICI): 1.03
[36]
  fractional inhibitory concentration index (FICI): 1.03
Pseudomonas aeruginosa [37]
  fractional inhibitory concentration index (FICI): 1.06
Pseudomonas aeruginosa [38]
  fractional inhibitory concentration index (FICI): 0.56

## O=C(N[C@H](CO)[C@H](O)c1ccc([N+](=O)[O-])cc1)C(Cl)Cl [CHLORAMPHENICOL]
Staphylococcus aureus [1]
  MIC: 4 µg/mL (≈ 12.4 µM)
Staphylococcus aureus [2]
  MIC: 8 µg/mL (≈ 24.8 µM)
[3]
  MIC: 16 µg/mL (≈ 49.5 µM)
[4]
  MIC: 8 µg/mL (≈ 24.8 µM)
Pseudomonas aeruginosa [5]
  MIC: 64 µg/mL (≈ 198 µM)
Pseudomonas aeruginosa [6]
  MIC: 512 µg/mL (≈ 1580 µM)
Staphylococcus aureus [7]
  MBC: 8 µg/mL (≈ 24.8 µM)
Staphylococcus aureus [8]
  MBC: 128 µg/mL (≈ 396 µM)
[9]
  MBC: 128 µg/mL (≈ 396 µM)
[10]
  MBC: 256 µg/mL (≈ 792 µM)
Pseudomonas aeruginosa [11]
  MBC: 128 µg/mL (≈ 396 µM)
Pseudomonas aeruginosa [12]
  MBC: 1020 µg/mL (≈ 3170 µM)

## CC1COc2c(N3CCN(C)CC3)c(F)cc3c(=O)c(C(=O)O)cn1c23 (stereo not drawn) [OFLOXACIN]
Staphylococcus aureus [1]
  MIC: 0.25 µg/mL (≈ 0.692 µM)
Staphylococcus aureus [2]
  MIC: 512 µg/mL (≈ 1420 µM)
[3]
  MIC: 0.25 µg/mL (≈ 0.692 µM)
[4]
  MIC: 512 µg/mL (≈ 1420 µM)
Pseudomonas aeruginosa [6]
  MIC: 256 µg/mL (≈ 708 µM)
Staphylococcus aureus [7]
  MBC: 0.5 µg/mL (≈ 1.38 µM)
Staphylococcus aureus [8]
  MBC: > 2050 µg/mL
[9]
  MBC: 0.5 µg/mL (≈ 1.38 µM)
[10]
  MBC: > 2050 µg/mL
Pseudomonas aeruginosa [11]
  MBC: 2 µg/mL (≈ 5.53 µM)
Pseudomonas aeruginosa [12]
  MBC: 512 µg/mL (≈ 1420 µM)

## CN(C)[C@@H]1C(O)=C(C(N)=O)C(=O)[C@@]2(O)C(O)=C3C(=O)c4c(O)cccc4[C@@](C)(O)[C@H]3C[C@@H]12 [TETRACYCLINE]
Staphylococcus aureus [1]
  MIC: 0.125 µg/mL (≈ 0.281 µM)
Staphylococcus aureus [2]
  MIC: 1 µg/mL (≈ 2.25 µM)
[3]
  MIC: 0.5 µg/mL (≈ 1.13 µM)
[4]
  MIC: 1 µg/mL (≈ 2.25 µM)
Pseudomonas aeruginosa [5]
  MIC: 16 µg/mL (≈ 36 µM)
Pseudomonas aeruginosa [6]
  MIC: 16 µg/mL (≈ 36 µM)
Staphylococcus aureus [7]
  MBC: 4 µg/mL (≈ 9 µM)
Staphylococcus aureus [8]
  MBC: 16 µg/mL (≈ 36 µM)
[9]
  MBC: 8 µg/mL (≈ 18 µM)
[10]
  MBC: 16 µg/mL (≈ 36 µM)
Pseudomonas aeruginosa [11]
  MBC: 32 µg/mL (≈ 72 µM)
Pseudomonas aeruginosa [12]
  MBC: 32 µg/mL (≈ 72 µM)
